Source: PubChem
INS-1E rescue: rescue of cytokine-induced death in INS-1E beta cells; INS-1E cytokine-induced death, ATP luminescence, 48 h; normalised: neutral wells 0, positive control 100; protection from cytokine-induced ATP loss, % at 10 µM; 20,000 compounds, 0.1% hits;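 active = mean replicate protection from cytokine-induced ATP loss at least 50% and at least 75% of replicates each reaching 50%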
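Assay system – rat INS-1E insulinoma cell line · Quantity – 8000 cells per well · Buffer or medium – RPMI without phenol red, 5% FBS · Schedule – 48 h co-treatment, 10 min post-lysis read · Technique – luminescent ATP assay (CellTiter-Glo)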
A1 apoptosis 2: blocks A1, raising caspase activity; MEF A1-2A-BIM cells, caspase-Glo luminescence, 3 h; percent of clofoctol response, DMSO zero; caspase activation, % (no concentration beside the values); 24,000 tested, under 10 active; in the data active = caspase activation above about 5.9%
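Material: mouse embryonic fibroblasts co-expressing A1 and BIM (A1-2A-BIM), primed for A1 dependence / Quantity: 2500 cells/well / Buffer or medium: RPMI-1640 growth medium with 10% FBS / Doses: 50 nL compound per well, pinned / Schedule: 3 h compound exposure at 37 °C / Signal: Caspase-Glo luminescence (DEVD substrate) / Measure: Caspase-3/7 activation, seen as rise in luminescence signal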
T cruzi intra: inhibitors of intracellular Trypanosoma cruzi; 22,000 compounds, 4.9% hits; intracellular Trypanosoma cruzi in host cells, plate reader; activity score (inhibition), % at 5.01 µM; in the data active = activity score above about 55%;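 note: parasites and compound incubated about four days before reading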
Large screens that a line does not name were inactive. Many of the other results were omitted from the sample, so hits are more common in it than they were.

C[C@H](CO)N1C[C@H](C)[C@H](CN(C)C(=O)NC2CCCCC2)Oc2ccc(NS(=O)(=O)c3ccc(F)cc3)cc2C1=O	none (no result: INS-1E rescue, A1 apoptosis 2)
Cc1ccc(S(=O)(=O)N(C)C[C@H]2Oc3ccc(NS(=O)(=O)c4ccc(Cl)cc4)cc3CC(=O)N([C@@H](C)CO)C[C@H]2C)cc1	T cruzi intra inconclusive
C[C@@H]1CN([C@H](C)CO)C(=O)c2cc(NC(=O)Nc3ccc(C(F)(F)F)cc3)ccc2O[C@H]1CN(C)Cc1ccc(-c2ccccc2)cc1	T cruzi intra 85.9
COc1ccc(CN(C)C[C@H]2Oc3c(NS(=O)(=O)c4ccc(OC)cc4)cccc3C(=O)N([C@H](C)CO)C[C@@H]2C)cc1	none
C[C@@H]1CCCCO[C@@H](CN(C)S(=O)(=O)c2ccc(Cl)cc2)[C@@H](C)CN([C@H](C)CO)C(=O)c2cc(NS(=O)(=O)c3ccc(Cl)cc3)ccc2O1	T cruzi intra 59
C[C@@H]1CN([C@H](C)CO)C(=O)c2cccc(NC(=O)c3nc4ccccc4s3)c2O[C@H]1CN(C)C(=O)Nc1ccc(C(F)(F)F)cc1	T cruzi intra 60.7
C[C@H]1CN([C@@H](C)CO)C(=O)Cc2cc(NC(=O)Cn3cnnn3)ccc2O[C@H]1CN(C)S(C)(=O)=O	none (no result: A1 apoptosis 2)
C[C@@H]1CN([C@H](C)CO)C(=O)c2cccc(NC(=O)Nc3ccc(C(F)(F)F)cc3)c2O[C@H]1CN(C)C(=O)Nc1cccc2ccccc12	none
C[C@@H]1CN([C@@H](C)CO)C(=O)Cc2cc(NC(=O)Nc3ccc(C(F)(F)F)cc3)ccc2O[C@@H]1CN(C)Cc1ccc(C(=O)O)cc1	none
C[C@H](CO)N1C[C@H](C)[C@H](CN(C)C(=O)Nc2ccc3c(c2)OCO3)Oc2ncc(C#CC(C)(C)O)cc2C1=O	none (no result: A1 apoptosis 2)
COc1ccc(S(=O)(=O)N(C)C[C@H]2Oc3ccc(NC(=O)Cc4ccccc4)cc3C(=O)N([C@@H](C)CO)C[C@@H]2C)cc1	none
C[C@@H]1CN([C@@H](C)CO)C(=O)c2cc(NC(=O)Nc3ccc(C(F)(F)F)cc3)ccc2O[C@@H]1CN(C)C(=O)Nc1ccc(F)cc1	T cruzi intra 58 (no result: A1 apoptosis 2)
C[C@@H]1CN([C@H](C)CO)C(=O)c2cc(NC(=O)C3CC3)ccc2O[C@@H]1CN(C)C(=O)Nc1ccc(C(F)(F)F)cc1	none (no result: A1 apoptosis 2)
C[C@@H]1CN([C@@H](C)CO)C(=O)c2cccc(NC(=O)Nc3ccc(C(F)(F)F)cc3)c2O[C@@H]1CN(C)Cc1ccc(Cl)c(Cl)c1	T cruzi intra 79
C[C@H](CO)N1C[C@H](C)[C@H](CN(C)Cc2ccc(-c3ccccc3)cc2)Oc2ccc(NC(=O)CCCCCC(=O)Nc3ccccc3N)cc2CC1=O	T cruzi intra 73.0 (no result: A1 apoptosis 2)
COc1ccc(CN(C)C[C@@H]2OCCCC[C@@H](C)Oc3ccc(NS(=O)(=O)c4ccccc4)cc3C(=O)N([C@@H](C)CO)C[C@H]2C)cc1	none (no result: INS-1E rescue, T cruzi intra)
C[C@H](CO)N1C[C@H](C)[C@H](CN(C)Cc2ccc(C(F)(F)F)cc2)Oc2ccc(NC(=O)Nc3ccc4c(c3)OCO4)cc2CC1=O	T cruzi intra 67.2
C[C@@H]1CN([C@@H](C)CO)C(=O)c2cc(NC(=O)Cc3cn(C)c4ccccc34)ccc2O[C@@H]1CN(C)C(=O)Nc1ccccc1	none
Cc1noc(C)c1S(=O)(=O)Nc1ccc2c(c1)CC(=O)N([C@H](C)CO)C[C@@H](C)[C@@H](CN(C)Cc1ccc(C(F)(F)F)cc1)O2	T cruzi intra 69.2
C[C@H](CO)N1C[C@H](C)[C@@H](CN(C)Cc2ccc3c(c2)OCO3)Oc2c(NS(=O)(=O)c3ccc(Cl)cc3)cccc2C1=O	T cruzi intra 57.7
C[C@H](CO)N1C[C@H](C)[C@@H](CN(C)Cc2ccncc2)Oc2ccc(NS(=O)(=O)c3cccs3)cc2C1=O	none
C[C@H]1CN([C@@H](C)CO)C(=O)c2cc(NC(=O)Nc3ccc(C(F)(F)F)cc3)ccc2O[C@@H]1CN(C)Cc1ccc(Cl)c(Cl)c1	none (no result: A1 apoptosis 2)
Cc1ccc(S(=O)(=O)N(C)C[C@H]2Oc3ccc(NS(=O)(=O)c4ccccc4)cc3CC(=O)N([C@H](C)CO)C[C@H]2C)cc1	T cruzi intra 67
O=C(CCCCCC(=O)Nc1ccccc1O)N/N=C/c1ccc([N+](=O)[O-])s1	none (no result: INS-1E rescue, T cruzi intra)
Cc1noc(C)c1S(=O)(=O)Nc1ccc2c(c1)C(=O)N([C@H](C)CO)C[C@H](C)[C@H](CN(C)C(=O)Nc1ccc(C(F)(F)F)cc1)O2	T cruzi intra 73.4 (no result: INS-1E rescue, A1 apoptosis 2)
C[C@@H]1CN([C@@H](C)CO)C(=O)c2cccc(NC(=O)CCCCCC(=O)Nc3ccccc3N)c2O[C@H]1CN(C)Cc1ccc2c(c1)OCO2	T cruzi intra 58.6
C[C@H](CO)N1C[C@H](C)[C@H](CN(C)C(=O)Nc2ccccc2)Oc2ncc(C#Cc3ccc(C(F)(F)F)cc3)cc2C1=O	T cruzi intra 83.4 (no result: INS-1E rescue)
C[C@@H]1CN([C@@H](C)CO)C(=O)Cc2cc(NC(=O)Nc3ccc(C(F)(F)F)cc3)ccc2O[C@H]1CN(C)Cc1ccc(-c2ccccc2)cc1	none (no result: INS-1E rescue, T cruzi intra)
C[C@H](CO)N1C[C@H](C)[C@@H](CN(C)Cc2ccc(C(=O)O)cc2)Oc2ccc(NC(=O)Nc3ccccc3)cc2C1=O	none (no result: A1 apoptosis 2)
C[C@H](CO)N1C[C@H](C)[C@H](CN(C)C(=O)Nc2ccc3c(c2)OCO3)Oc2ncc(C#Cc3ccccc3)cc2C1=O	T cruzi intra 69.2 (no result: INS-1E rescue)
C[C@@H]1CCCCO[C@H](CN(C)C(=O)c2ccccc2)[C@@H](C)CN([C@@H](C)CO)C(=O)c2cc(NC(=O)Nc3ccc(C(F)(F)F)cc3)ccc2O1	none (no result: INS-1E rescue, T cruzi intra)
